FXIIa inh mix = factor XIIa (human) inhibition, mixture screen. P00748. AID 684. hit rate 0.2% among 62,000. inhibition, % at 5 µM. purified FXIIa, fluorogenic substrate, pooled mixtures;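 note: 0% = enzyme without compound and 100% = no enzyme blank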
CatG inh = blocks human cathepsin G enzyme activity; hit rate 0.2% among 62,000; purified enzyme, AMC-tetrapeptide fluorescence, pooled mixtures; inhibition, % at 5 µM (by protocol); AID 581;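 active = inhibition above 20% in each of the two mixture wells holding the compound; inactive = inhibition of 20% or less in either well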;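 note: 0% = enzyme control without mixture and 100% = blank lacking enzyme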
C1s inh = blocks human complement C1s protease activity; purified C1s, fluorogenic AMC substrate, pooled mixtures; mean inhibition % of two 10-compound mixtures (hits give high values), % at 5 µM (by protocol); AID 538; hit rate 0.16% among 62,000;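 active = inhibition above 20% in each of the two 10-compound mixture wells holding the compound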;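 note: 0% = enzyme wells lacking compound mixture and 100% = no-enzyme blank wells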
Target sequence (P09871 16-437 limits assumed): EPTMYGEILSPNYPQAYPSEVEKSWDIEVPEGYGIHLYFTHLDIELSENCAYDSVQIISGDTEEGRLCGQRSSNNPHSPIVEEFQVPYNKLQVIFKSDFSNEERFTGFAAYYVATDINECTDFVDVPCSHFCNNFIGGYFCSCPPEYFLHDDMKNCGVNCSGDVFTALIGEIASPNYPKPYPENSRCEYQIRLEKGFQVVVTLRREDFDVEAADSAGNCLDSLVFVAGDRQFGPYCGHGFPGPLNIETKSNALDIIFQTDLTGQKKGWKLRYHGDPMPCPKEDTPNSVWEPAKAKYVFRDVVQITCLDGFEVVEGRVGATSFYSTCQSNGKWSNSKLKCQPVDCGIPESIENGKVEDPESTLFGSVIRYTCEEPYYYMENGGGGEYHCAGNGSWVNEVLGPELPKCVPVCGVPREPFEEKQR
Target sequence (P09871 438-688 limits assumed): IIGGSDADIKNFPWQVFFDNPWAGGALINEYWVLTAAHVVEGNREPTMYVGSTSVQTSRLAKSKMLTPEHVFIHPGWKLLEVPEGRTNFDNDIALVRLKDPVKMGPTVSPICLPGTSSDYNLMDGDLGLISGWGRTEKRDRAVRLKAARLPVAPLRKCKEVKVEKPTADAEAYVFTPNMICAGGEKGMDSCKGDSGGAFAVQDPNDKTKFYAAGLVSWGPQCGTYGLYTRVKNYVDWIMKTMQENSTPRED
FXIa mix inh = inhibitors of human coagulation factor XIa, pooled mixtures; hit rate 0.19% among 62,000; P03951; purified FXIa, fluorogenic substrate; inhibition, % at 5 µM;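 note: each value is inhibition by a whole ten-compound pool holding the compound; 0% = enzyme with no mixture and 100% = wells lacking enzyme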
AP complement = orthogonal test for alternative complement pathway inhibitors | inhibition, % at 5 µM | AID 1235 | Human serum alternative complement pathway, LPS-coated ELISA, C3 deposition; tested in compound mixtures | hit rate 0.08% among 62,000;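 active = inhibition above 30% in each of the two pooled mixtures holding the compound, so the lower value exceeds 30%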;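 note: 0% = serum in Mg-EGTA without compound and 100% = EDTA serum blank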
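Test system: human serum complement alternative pathway, C3 deposition onto LPS / Medium: Mg2+-EGTA GVB++ buffer containing human serum at 1:15 dilution / Probe or stimulus: Plate-bound LPS / Times: 1 h at 37 °C / Signal: ELISA with HRP anti-human C3 antibody, TMB substrate, absorbance 450 nm / Measure: percent inhibition / Repeats: two pool placements per compound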
WNV protease inh = blocks West Nile virus NS2B-NS3 protease activity. z-score (test concentration not listed). WNV NS2B-NS3 protease, fluorogenic substrate Ex360/Em465; hits give low values. hit rate 0.18% among 65,000; in the data active = z-score below about -3
An asterisk follows results filed as active; . = no result shown. Compounds with a hit are over-represented: about 0.85% of the library has one in this group of screens. Cut-off read from the data, not from the text of the source, unless noted: active = inhibition above about 20% (passing the limit was not always enough); inactive = the rest.

SMILES	FXIIa inh mix	CatG inh	C1s inh	FXIa mix inh	AP complement	WNV protease inh
CN(C)S(=O)(=O)c1cccc(COC(=O)C2=COCCO2)c1	20.9*	12.3	11.5	5.5	-7.8	0.4
COc1ccc(-c2nc3c(=O)n(C)c(=O)[nH]c3n2CCc2ccccc2)cc1	10.6	-21.1	-169.8	-31.0	5.3	-3.48*
CC1CCCCC1NC(=O)c1ccc2c(c1)[nH]c(=O)n2C1CCCC1 (stereo not given)	3.1	-11.3	-31.3	4.5	-17.0	0.37
CN1C(=O)c2c(sc3c2CC(C)(C)SC3)N2CCN=C12	-11.2	4.0	0.9	-0.3	35.4*	-1.1
COc1ccccc1-n1c(SCC(=O)N2CCOCC2)nc(O)c(Cc2ccccc2)c1=O	0.5	-6.5	-14.1	3.2	-1.1	-8.64*
COc1ccc(-n2nc3c(c2NC(=O)c2c(F)cccc2Cl)CS(=O)C3)cc1 (stereo not given)	5.1	4.6	-18.3	0.5	16.1	-0.06
CC(C)(C)c1cc(C(=O)NCc2ccccc2)ccn1	-3.1	14.7	21.8*	10.5	22.7	-0.27
CC12/C(=N/O)C3C4CC5C3/C(=N/O)C1C5C42 (stereo not given)	2.8	-25.0	-192.8	-17.5	3.6	-0.3
Cc1ccccc1CS(=O)(=O)c1nnc([C@H](CC(C)C)NC(=O)OC(C)(C)C)o1	-12.0	20.5*	14.6	6.2	22.9	0.33
O=C(CCc1ccccc1)Nc1nc2n(n1)C(c1ccc(Cl)cc1)CC(=O)N2 (stereo not given)	-11.7	3.4	-10.2	3.2	8.4	-3.35*
CCOC(=O)c1c(-c2ccc(C)o2)csc1NC(=O)CN1CCN(CC)CC1	5.6	13.4	59.1*	5.9	3.4	-0.06
CC(C)c1ccc(-c2nc(N3CCOCC3)[nH]c(=O)c2C#N)cc1	7.1	0.2	-17.7	-5.1	5.6	0.07
CC(C)(O)C#Cc1ccc(C(=O)NCc2cccs2)s1	3.3	33.7	17.0	2.6	1.1	0.34
CCc1c(O)nc(SCC(=O)N2CCOCC2)n(-c2ccccc2)c1=O	-11.9	-5.4	-17.3	-6.1	-1.1	-1.09
CC(C)n1nnnc1SCC(=O)NCc1ccco1	-5.0	8.3	-0.7	22.3*	12.0	0.22
O=C(CCSc1nccn1Cc1ccccc1)N1CCOCC1	-3.9	21.8*	17.8	6.5	4.8	0.09
Cc1cccc(CSC2=NCCN2C(=O)c2ccc(Br)o2)c1	11.5	11.2	8.1	4.0	13.6	0.96
C=CCNc1nc2c(c(=O)[nH]c(=O)n2C)n1CCCCC	.	.	.	.	.	0.23
CS(=O)(=O)c1cccc(C(=O)NCc2ccccc2)c1	-19.7	-1.5	1.1	7.1	11.2	-0.8
COc1ccc(C2C(C(=O)c3cccs3)=C(O)C(=O)N2c2nnc(C)s2)cc1OC (stereo not given)	11.2	11.3	2.9	5.9	-3.6	0.45
C=CCn1c(SC(C)C(=O)NC2(C#N)CCCCC2)nnc1-c1ccc(OC)cc1 (stereo not given)	4.1	8.4	2.5	22.1*	-0.4	0.47
COc1cc(NC(=O)c2cccs2)c(OC)cc1NC(=O)CCn1nnc2ccccc21	-1.1	15.2	21.0*	9.8	13.0	-0.15
COc1cccc(NC(=O)CSc2nc3n[nH]c(C)c3c(=N)n2-c2cccc(OC)c2)c1	.	.	.	.	.	-3.15*
O=C(OCn1nnc2ccccc2c1=O)C1=COCCO1	-15.9	-5.1	-83.0	-0.3	9.8	-1.01
Cc1[nH]c(=O)[nH]c(=O)c1CSc1nnc([C@@H](NC(=O)OC(C)(C)C)C(C)C)o1	-19.5	10.2	2.8	2.1	0.3	0.22
SMILES	FXIIa inh mix	CatG inh	C1s inh	FXIa mix inh	AP complement	WNV protease inh
Cc1oc(-c2cccc(Cl)c2)nc1CN1CCCC(C(=O)NC(C)c2ccc3c(c2)OCCO3)C1 (stereo not given)	5.6	-1.6	-2.5	8.2	11.8	-0.22
Cc1ccc(C(=O)c2cc(C)sc2NC(=O)CN2CCN(C(=O)c3ccco3)CC2)cc1	21.2*	9.8	8.8	11.9	4.9	-0.97
COc1ccc(C2C(C(=O)c3cccs3)=C(O)C(=O)N2c2nncs2)cc1 (stereo not given)	0.8	22.0*	12.7	43.2*	15.3	-0.94
CCC(=O)N1CCCc2cc(S(=O)(=O)N3CCN(c4ccccn4)CC3)ccc21	8.6	6.9	0.9	4.5	11.0	0.25
CC(C)(C)OC(=O)N[C@@H](Cc1ccccc1)c1nnc(S(=O)(=O)Cc2cccc(F)c2)o1	16.5	62.9*	-7.2	6.2	-2.9	-0.03
C=CCSc1nnc(-c2ccccc2NC(=O)CC)c(=O)[nH]1	11.0	-0.3	-23.0	0.3	4.1	-0.48
O=C1CCC(=O)c2oc3ccccc3c2N1	21.0*	-25.2	-55.4	-16.6	-2.2	0.25
Cn1cc(C(=O)NCN2CCCCC2)c2ccccc21	0.3	15.2	11.3	2.5	4.0	-6.57*
COc1ccccc1-n1c(=S)sc2c(=O)n(Cc3ccco3)c(SC)nc21	4.3	9.9	-4.5	-4.4	2.2	-0.93
CCn1c(CNC(=O)c2cccc(C)c2)nc2ccccc21	5.6	-3.4	-1.8	3.2	31.1	-0.43
O=S(=O)(NC1CC2CCC1C2)c1ccc(Br)s1 (stereo not given)	-9.8	0.3	0.6	7.6	21.6	0.5
COC(=O)c1[nH]c2cc(C)ccc2c1NC(=O)CN1CCN(C(=O)c2ccco2)CC1	6.1	-1.5	-7.4	6.8	2.8	0.48
COc1cc(NC(=O)c2cccs2)c(OC)cc1NC(=O)c1ccco1	1.0	10.1	4.0	5.2	16.1	-0.83
CC(C)C[C@H](N)c1nnc(S(=O)(=O)Cc2cccc(F)c2)o1	-1.1	3.1	-10.5	14.4	-3.9	1.25
Nc1nc2n(n1)C(c1ccccc1Cl)CC(c1ccc(F)cc1)N2 (stereo not given)	-0.6	-3.9	-8.8	4.3	24.6	-1.28
CCOc1ccccc1OCCOCCN1CC(C)OC(C)C1 (stereo not given)	10.8	28.2	7.1	18.1	17.8	0.56
CN(C)CCNC(=O)c1ccc(CS(=O)(=O)c2ccc(Br)cc2)o1	-0.9	-1.0	-0.8	7.0	20.0	0.45
CC1(C)Cc2c(sc3c2C2=NCCN2C=N3)CS1	7.4	-3.5	-14.4	2.0	-7.7	0.12
Cc1ccc(S(=O)(=O)N(C)CC(=O)N2CCCc3ccccc32)cc1	0.9	3.5	-50.3	3.2	5.4	0.65
CC(=O)c1sc(NC(=O)CN2C(=O)CCC2=O)nc1C	.	.	.	.	.	-1.19
COc1ccccc1Nc1nc(C2(C)CCC(=O)O2)cs1 (stereo not given)	-0.8	10.3	9.2	3.0	-0.8	-0.16
CC[C@@H](C)[C@H](NC(=O)OC(C)(C)C)c1nnc(S(=O)(=O)Cc2cc(C)ccc2C)o1	1.8	26.8*	4.2	18.1	3.2	0.11
CC(C)[C@H](NC(=O)OC(C)(C)C)c1nnc(S(=O)(=O)Cc2c(F)cccc2Cl)o1	4.7	37.7*	13.0	17.5	5.5	0.21

Source: PubChem BioAssay
